Activity calls are given as the source filed them. No cut-off for these calls is given here.
How the values were obtained:
[1] = system: CAKI-1; assay: Antiproliferative activity against human CAKI-1 cells assessed as inhibition of cell growth incubated for 72 hrs by cell-titer glo assay; assay type: functional, cell-based; conditions: CAKI-1, 72 h
How it was run: (§1)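 Cells seeded 10,000–30,000/cm² (adherent) or 100,000/mL (suspension) in medium with 10% fetal calf serum; after 24 h treated in duplicate with serial dilutions for 72 h. Viable cells read by CellTiter-Glo luminescence; IC50 from sigmoidal fit; at least two independent experiments.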

[2] = Inhibition of PDGFR (unknown origin) in presence of [gamma-33P]ATP; design: species or system Homo sapiens
[3] = molecular target: Ephrin type-B receptor 1 (Homo sapiens) (UniProt P54762); assay: Inhibition of N-terminal 6His-tagged recombinant human EphB1 (564 to end residues) expressed in baculovirus infected Sf21 cells assessed as residual activity at 1 uM relative to control
Ephrin type-B receptor 1 (Homo sapiens), sequence (P54762 whole entry): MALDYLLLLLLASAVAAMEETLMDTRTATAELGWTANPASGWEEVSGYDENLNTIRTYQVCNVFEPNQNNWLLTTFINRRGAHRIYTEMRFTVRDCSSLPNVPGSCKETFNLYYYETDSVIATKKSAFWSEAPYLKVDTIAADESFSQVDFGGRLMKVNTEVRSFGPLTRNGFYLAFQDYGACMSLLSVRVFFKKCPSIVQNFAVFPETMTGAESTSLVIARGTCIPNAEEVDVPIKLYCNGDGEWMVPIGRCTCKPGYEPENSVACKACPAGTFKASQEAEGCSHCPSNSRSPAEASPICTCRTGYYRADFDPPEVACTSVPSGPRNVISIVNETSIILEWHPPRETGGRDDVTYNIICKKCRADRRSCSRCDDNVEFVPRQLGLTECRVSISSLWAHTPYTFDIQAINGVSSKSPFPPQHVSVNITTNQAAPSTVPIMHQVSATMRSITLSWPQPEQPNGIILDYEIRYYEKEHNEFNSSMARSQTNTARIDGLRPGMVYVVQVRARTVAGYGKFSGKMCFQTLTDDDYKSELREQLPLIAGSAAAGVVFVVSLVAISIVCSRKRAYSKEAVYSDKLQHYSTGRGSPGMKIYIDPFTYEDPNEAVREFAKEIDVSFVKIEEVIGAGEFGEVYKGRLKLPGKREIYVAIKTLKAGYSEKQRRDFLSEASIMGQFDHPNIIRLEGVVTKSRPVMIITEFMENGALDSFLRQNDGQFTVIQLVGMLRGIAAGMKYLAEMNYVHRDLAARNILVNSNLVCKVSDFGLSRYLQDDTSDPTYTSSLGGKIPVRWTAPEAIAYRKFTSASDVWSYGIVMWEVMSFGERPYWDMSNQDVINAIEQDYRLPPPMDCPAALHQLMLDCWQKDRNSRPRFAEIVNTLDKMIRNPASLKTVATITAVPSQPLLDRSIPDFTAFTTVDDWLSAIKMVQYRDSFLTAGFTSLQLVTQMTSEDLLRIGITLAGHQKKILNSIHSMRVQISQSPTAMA

[4] = system: U2OS; assay: Antiproliferative activity against human U2OS cells assessed as inhibition of cell growth incubated for 72 hrs by cell-titer glo assay; assay type: functional, cell-based
[5] = molecular target: Serine/threonine-protein kinase pim-1 (Homo sapiens, UniProt P11309); assay: Inhibition of PIM1 (unknown origin) in presence of [gamma-33P]ATP
Serine/threonine-protein kinase pim-1, sequence (P11309 whole entry): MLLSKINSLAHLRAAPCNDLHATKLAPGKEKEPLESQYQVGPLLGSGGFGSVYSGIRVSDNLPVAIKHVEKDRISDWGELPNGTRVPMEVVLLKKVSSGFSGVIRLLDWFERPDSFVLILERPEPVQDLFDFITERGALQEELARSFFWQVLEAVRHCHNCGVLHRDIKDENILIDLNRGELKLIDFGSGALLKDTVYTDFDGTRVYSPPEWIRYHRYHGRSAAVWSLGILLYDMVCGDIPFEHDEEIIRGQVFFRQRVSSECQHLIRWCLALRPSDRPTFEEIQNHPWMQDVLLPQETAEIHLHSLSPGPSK

[6] = Antitumor activity against human Acute myeloid leukemic cell xenografted in nu/nu mouse assessed as increase in median survival time at 120 mg/kg, po administered for 2 days and measured after 5 days (reference value: 36 days); assay type: functional, Leukemia cell; conditions: time 2 day
[7] = system: U-87 MG; assay: Antiproliferative activity against human U-87 MG cells assessed as inhibition of cell growth incubated for 72 hrs by cell-titer glo assay; assay type: functional, cell-based, U-87MG ATCC
[8] = Half-life in nu/nu mouse at 10 mg/kg, po by LC-MS analysis; assay type: ADME, organism-based; conditions: in vivo
[9] = system: HCT-116; assay: Antitumor activity against human HCT-116 cells xenografted in nu/nu mouse assessed as tumor growth inhibition at 60 mg/kg, po administered for 8 days relative to control; assay type: functional; conditions: HCT-116, 192 h, time 8 day, read-out: TGI
[10] = system: HCT-15; assay: Antiproliferative activity against human HCT-15 cells assessed as inhibition of cell growth incubated for 72 hrs by cell-titer glo assay; assay type: functional, cell-based; conditions: HCT-15, 72 h
How it was run: (§2)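 Cells seeded at 10,000–30,000/cm² (adherent) or 100,000/mL (nonadherent) in medium with 10% fetal calf serum; after 24 h, treated in duplicate with serial dilutions for 72 h. Viable cell number read by CellTiter-Glo luminescence; IC50 from sigmoidal fit; at least two independent experiments.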

[11] = system: MOLM-13; assay: Antiproliferative activity against human MOLM-13 cells assessed as inhibition of cell growth incubated for 72 hrs by cell-titer glo assay; assay type: functional, cell-based; conditions: MOLM-13, 72 h
How it was run: (§3)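 Cells from ATCC or ECACC, kept in supplier-recommended medium with 1% penicillin-streptomycin at 37°C, 5% CO₂. Seeded at 10,000–30,000/cm² (adherent) or 100,000/mL (nonadherent) in medium with 10% fetal calf serum. Dosed after 24 h in duplicate with serial dilutions. Viable cells read by CellTiter-Glo 72 h later. IC50 from sigmoidal fit. At least two independent experiments.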

[12] = molecular target: Casein kinase I isoform gamma-1 (Homo sapiens) (UniProt Q9HCP0); assay: Inhibition of N-terminal 6His-tagged recombinant human CK1gamma1 (25 to 355 residues) expressed in baculovirus infected Sf21 cells assessed as residual activity at 1 uM relative to control
Casein kinase I isoform gamma-1 (Homo sapiens), sequence (Q9HCP0 whole entry, looked up, the tested form may be a part, canonical isoform): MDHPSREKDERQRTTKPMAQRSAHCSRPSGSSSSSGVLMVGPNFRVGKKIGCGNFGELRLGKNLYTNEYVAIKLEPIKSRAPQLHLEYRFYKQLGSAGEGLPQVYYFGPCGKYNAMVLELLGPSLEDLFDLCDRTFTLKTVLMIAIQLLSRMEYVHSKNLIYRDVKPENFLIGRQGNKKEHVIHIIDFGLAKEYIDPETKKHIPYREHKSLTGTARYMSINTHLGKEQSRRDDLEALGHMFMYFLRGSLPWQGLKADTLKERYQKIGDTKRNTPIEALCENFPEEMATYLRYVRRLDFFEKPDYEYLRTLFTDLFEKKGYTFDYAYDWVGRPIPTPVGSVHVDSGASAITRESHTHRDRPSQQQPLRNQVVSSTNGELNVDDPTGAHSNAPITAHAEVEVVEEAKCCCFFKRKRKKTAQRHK

[13] = system: SR; assay: Antiproliferative activity against human SR cells assessed as inhibition of cell growth incubated for 72 hrs by cell-titer glo assay; assay type: functional, cell-based
[14] = system: SK-OV-3; assay: Antiproliferative activity against human SK-OV-3 cells assessed as inhibition of cell growth incubated for 72 hrs by cell-titer glo assay; assay type: functional, cell-based; conditions: SK-OV-3, 72 h
[15] = system: OVCAR-3; assay: Antiproliferative activity against human OVCAR-3 cells assessed as inhibition of cell growth incubated for 72 hrs by cell-titer glo assay; assay type: functional, cell-based; conditions: OVCAR-3, 72 h; how it was run: as §3
[16] = molecular target: Serine/threonine-protein kinase Nek11 (Homo sapiens) (UniProt Q8NG66); assay: Inhibition of 6His-tagged recombinant human full-length NEK11 expressed in baculovirus infected Sf21 cells assessed as residual activity at 0.1 uM relative to control
Serine/threonine-protein kinase Nek11 (Homo sapiens), sequence (Q8NG66 whole entry): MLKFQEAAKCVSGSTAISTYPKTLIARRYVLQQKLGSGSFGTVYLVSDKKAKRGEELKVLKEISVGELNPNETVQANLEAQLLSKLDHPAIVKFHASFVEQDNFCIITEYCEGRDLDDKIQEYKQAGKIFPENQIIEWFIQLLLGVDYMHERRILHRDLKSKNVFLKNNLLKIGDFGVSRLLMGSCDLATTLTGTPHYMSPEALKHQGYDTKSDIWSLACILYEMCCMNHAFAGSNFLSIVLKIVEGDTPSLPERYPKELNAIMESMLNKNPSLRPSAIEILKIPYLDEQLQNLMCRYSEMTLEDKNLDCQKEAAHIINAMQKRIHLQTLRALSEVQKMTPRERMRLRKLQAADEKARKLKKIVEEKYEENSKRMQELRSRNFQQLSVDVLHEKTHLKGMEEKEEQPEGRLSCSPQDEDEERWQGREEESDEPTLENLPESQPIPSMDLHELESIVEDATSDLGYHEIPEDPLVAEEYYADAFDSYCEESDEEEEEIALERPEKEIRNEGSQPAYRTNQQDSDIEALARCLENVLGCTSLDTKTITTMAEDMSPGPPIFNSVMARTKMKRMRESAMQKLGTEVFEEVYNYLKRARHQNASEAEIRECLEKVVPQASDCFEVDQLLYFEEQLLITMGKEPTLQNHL

[17] = system: THP-1; assay: Antiproliferative activity against human THP-1 cells assessed as inhibition of cell growth incubated for 72 hrs by cell-titer glo assay; assay type: functional, cell-based; conditions: THP-1, 72 h
[18] = molecular target: Protein kinase C delta type (Homo sapiens) (UniProt Q05655); assay: Inhibition of N-terminal His6-tagged recombinant human PKCdelta (2 to end residues) expressed in Sf21 cells assessed as residual activity at 1 uM relative to control
Protein kinase C delta type (Homo sapiens), sequence (Q05655 whole entry, looked up): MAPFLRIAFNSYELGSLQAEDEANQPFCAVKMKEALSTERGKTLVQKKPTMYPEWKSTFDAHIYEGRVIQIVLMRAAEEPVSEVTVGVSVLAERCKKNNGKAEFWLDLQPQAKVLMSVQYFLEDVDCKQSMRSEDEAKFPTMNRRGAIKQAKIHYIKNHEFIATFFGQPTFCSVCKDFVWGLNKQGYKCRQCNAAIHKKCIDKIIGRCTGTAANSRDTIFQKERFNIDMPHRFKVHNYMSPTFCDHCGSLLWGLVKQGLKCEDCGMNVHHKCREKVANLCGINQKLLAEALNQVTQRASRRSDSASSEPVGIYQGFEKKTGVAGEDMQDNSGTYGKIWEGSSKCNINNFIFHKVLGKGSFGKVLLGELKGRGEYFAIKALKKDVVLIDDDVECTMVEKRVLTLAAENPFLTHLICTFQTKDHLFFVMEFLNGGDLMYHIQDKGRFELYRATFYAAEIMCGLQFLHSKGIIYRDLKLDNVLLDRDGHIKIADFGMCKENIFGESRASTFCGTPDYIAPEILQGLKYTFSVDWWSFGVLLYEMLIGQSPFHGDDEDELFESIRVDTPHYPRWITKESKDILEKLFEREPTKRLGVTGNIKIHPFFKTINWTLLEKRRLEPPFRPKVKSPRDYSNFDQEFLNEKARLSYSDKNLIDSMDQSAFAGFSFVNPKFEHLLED

[19] = Plasma concentration in nu/nu mouse xenografted with human HL-60 cells at 60 mg/kg, po administered for 10 days relative to control; assay type: ADME, organism-based; conditions: time 10 day
[20] = system: Calu-3; assay: Antiproliferative activity against human Calu-3 cells assessed as inhibition of cell growth incubated for 72 hrs by cell-titer glo assay; assay type: functional, cell-based; conditions: Calu-3, 72 h; how it was run: as §1
[21] = molecular target: Dual specificity tyrosine-phosphorylation-regulated kinase 2 (Homo sapiens) (UniProt Q92630); assay: Inhibition of 6His-tagged recombinant full-length human DYRK2 expressed in baculovirus infected Sf21 cells assessed as residual activity at 1 uM relative to control
Dual specificity tyrosine-phosphorylation-regulated kinase 2 (Homo sapiens), sequence (Q92630 whole entry): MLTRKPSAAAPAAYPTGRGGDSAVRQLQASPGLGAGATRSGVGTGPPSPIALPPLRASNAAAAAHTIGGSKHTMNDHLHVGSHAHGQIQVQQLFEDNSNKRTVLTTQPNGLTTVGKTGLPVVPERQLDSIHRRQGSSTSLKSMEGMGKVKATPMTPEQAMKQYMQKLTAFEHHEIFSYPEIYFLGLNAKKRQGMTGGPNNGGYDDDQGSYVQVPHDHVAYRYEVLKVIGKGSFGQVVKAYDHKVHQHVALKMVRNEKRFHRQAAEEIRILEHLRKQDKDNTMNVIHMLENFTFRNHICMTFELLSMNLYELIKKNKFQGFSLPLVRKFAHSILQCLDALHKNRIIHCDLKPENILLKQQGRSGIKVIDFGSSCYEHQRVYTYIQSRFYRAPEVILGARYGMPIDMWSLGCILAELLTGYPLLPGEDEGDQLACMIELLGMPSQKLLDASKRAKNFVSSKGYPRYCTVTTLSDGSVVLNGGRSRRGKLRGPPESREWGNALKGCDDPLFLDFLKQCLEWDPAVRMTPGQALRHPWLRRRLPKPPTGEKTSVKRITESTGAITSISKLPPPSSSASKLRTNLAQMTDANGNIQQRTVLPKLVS

[22] = molecular target: Tyrosine-protein kinase Fgr (Homo sapiens) (UniProt P09769); assay: Inhibition of N-terminal His6-tagged recombinant human Fgr (2 to end residues) expressed in baculovirus infected Sf21 cells assessed as residual activity at 1 uM relative to control
Tyrosine-protein kinase Fgr (Homo sapiens), sequence (P09769 2-529 limits assumed): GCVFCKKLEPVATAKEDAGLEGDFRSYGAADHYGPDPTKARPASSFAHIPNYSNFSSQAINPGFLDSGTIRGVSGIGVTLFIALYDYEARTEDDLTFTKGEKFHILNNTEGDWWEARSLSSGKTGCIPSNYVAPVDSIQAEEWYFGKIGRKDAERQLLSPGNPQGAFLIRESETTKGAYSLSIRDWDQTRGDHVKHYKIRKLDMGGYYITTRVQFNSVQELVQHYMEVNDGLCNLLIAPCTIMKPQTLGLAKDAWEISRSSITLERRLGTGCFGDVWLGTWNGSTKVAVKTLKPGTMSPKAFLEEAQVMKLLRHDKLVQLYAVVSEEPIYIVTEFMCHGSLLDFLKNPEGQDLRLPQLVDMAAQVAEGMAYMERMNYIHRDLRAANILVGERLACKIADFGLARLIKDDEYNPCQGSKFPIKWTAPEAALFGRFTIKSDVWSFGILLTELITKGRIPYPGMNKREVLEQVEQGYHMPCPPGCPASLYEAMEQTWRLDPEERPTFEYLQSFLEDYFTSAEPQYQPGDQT

[23] = system: A2780; assay: Induction of mitosis in human A2780 cells xenografted in nu/nu mouse assessed as increased Histone H3 phosphorylation on Ser10 at 60 mg/kg, po administered for 2 to 6 hrs by immunohistochemistry analysis; assay type: functional, organism-based; conditions: time 2-6 hrs
[24] = system: U-937; assay: Antiproliferative activity against human U-937 cells assessed as inhibition of cell growth incubated for 72 hrs by cell-titer glo assay; assay type: functional, cell-based; conditions: U-937, 72 h
[25] = molecular target: cAMP-dependent protein kinase (PKA) (Homo sapiens) (UniProt P22694+P17612+P22612); assay: Inhibition of recombinant human full-length PKA expressed in E.coli BL21 (DE3) pLysS cells assessed as residual activity at 1 uM relative to control
[26] = system: SU-DHL-6; assay: Antiproliferative activity against human SU-DHL-6 cells assessed as inhibition of cell growth incubated for 72 hrs by cell-titer glo assay; assay type: functional, cell-based; conditions: SU-DHL-6, 72 h
[27] = system: KARPAS-299; assay: Antiproliferative activity against human KARPAS-299 cells assessed as inhibition of cell growth incubated for 72 hrs by cell-titer glo assay; assay type: functional, cell-based; conditions: KARPAS-299, 72 h; how it was run: as §2
[28] = system: SU-DHL-8; assay: Antiproliferative activity against human SU-DHL-8 cells assessed as inhibition of cell growth incubated for 72 hrs by cell-titer glo assay; assay type: functional, cell-based; conditions: SU-DHL-8, 72 h
[29] = Antiproliferative activity against human GM13705 cells assessed as inhibition of cell growth incubated for 72 hrs by cell-titer glo assay; assay type: functional, cell-based; conditions: GM13705, 72 h; how it was run: as §2
[30] = system: HCT-116; assay: Antitumor activity against human HCT-116 cells xenografted in nu/nu mouse assessed as tumor growth inhibition at 45 mg/kg, iv administered for 3 days relative to control; assay type: functional; conditions: HCT-116, 72 h, time 3 day, read-out: TGI

**Q.** Which IC50 [1] does the source give for `CN1CCN(c2ccc(OC(F)(F)F)c(Nc3ncc4c(n3)-c3c(c(C(N)=O)nn3CCO)CC4)c2)CC1` [ONVANSERTIB] here?
**A.** Its IC50 is 515 nM.

**Q.** What about the IC50 [2] of the same compound?
**A.** Its IC50 is over 10000 nM.

**Q.** And the Activity [3]?
**A.** Its Activity is 75%.

**Q.** What about the IC50 [4] of the same compound?
**A.** Its IC50 is 285 nM.

**Q.** And the IC50 [5]?
**A.** Its IC50 is over 10000 nM.

**Q.** And the Time [6]?
**A.** Its Time is 50 days.

**Q.** And the IC50 [7]?
**A.** The IC50 was 991 nM.

**Q.** What about the half-life [8] of the same compound?
**A.** Its half-life is 1.6 h.

**Q.** What about the inhibition in vivo at 60 mg/kg [9] of the same compound?
**A.** Its inhibition in vivo at 60 mg/kg is 79%.

**Q.** What about the IC50 [10] of the same compound?
**A.** The IC50 was 156 nM.

**Q.** And the IC50 [11]?
**A.** Its IC50 is 22 nM.

**Q.** What about the Activity [12] of the same compound?
**A.** The Activity was 60%.

**Q.** What about the IC50 [13] of the same compound?
**A.** The IC50 was 47 nM.

**Q.** And the IC50 [14]?
**A.** The IC50 was 191 nM.

**Q.** What about the IC50 [15] of the same compound?
**A.** Its IC50 is 41 nM.

**Q.** And the Activity [16]?
**A.** Its Activity is 114%.

**Q.** What about the IC50 [17] of the same compound?
**A.** The IC50 was 32 nM.

**Q.** What about the Activity [18] of the same compound?
**A.** Its Activity is 93%.

**Q.** What about the concentration at 240 h [19] of the same compound?
**A.** Its concentration at 240 h is 433 nM.

**Q.** And the IC50 [20]?
**A.** Its IC50 is 629 nM.

**Q.** What about the Activity [21] of the same compound?
**A.** The Activity was 83%.

**Q.** What about the Activity [22] of the same compound?
**A.** The Activity was 85%.

**Q.** And the Activity [23]?
**A.** The Activity was “Active”.

**Q.** And the IC50 [24]?
**A.** Its IC50 is 41 nM.

**Q.** What about the Activity [25] of the same compound?
**A.** Its Activity is 85%.

**Q.** What about the IC50 [26] of the same compound?
**A.** The IC50 was 50 nM.

**Q.** And the IC50 [27]?
**A.** Its IC50 is 53 nM.

**Q.** And the IC50 [28]?
**A.** The IC50 was 31 nM.

**Q.** What about the IC50 [29] of the same compound?
**A.** The IC50 was 162 nM.

**Q.** And the inhibition in vivo at 45 mg/kg [30]?
**A.** The inhibition in vivo at 45 mg/kg was 83%.

Reference: ChEMBL document CHEMBL5678806, “NMS-P937, an orally available, specific small-molecule polo-like kinase 1 inhibitor with antitumor activity in solid and hematologic malignancies” (Mol Cancer Ther, 2012)
